Measured values from ChEMBL document CHEMBL4689842, “EUbOPEN Chemogenomics Library wave 1” (2021).

Test system: U2OS
Test: Multiplex assay against U2OS
Type: toxicity, cell-based
Conditions: human
Procedure, shortened: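 Live cells carried four stains from seeding: Hoechst33342, BioTracker Green Microtubule Cytoskeleton Dye, MitoTracker Red and Annexin V Alexa Fluor 680. They were imaged on a CQ1 microscope at 37°C and 5% CO2 after compound addition. Using CellPathfinder machine-learning gating, cells were split into Hoechst high-intensity objects or normal cells, normal cells into healthy, pyknosed or fragmented nuclei, and pyknosed cells into mitotic or apoptotic; tubulin, mitochondrial-mass and membrane-permeability phenotypes are per cents of healthy-nucleus cells.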

[1] = 12 h, 1 µM, compound concentration 1 uM, replicate 1
[2] = 12 h, 1 µM, compound concentration 1 uM, replicate 2
[3] = 12 h, 10 µM, compound concentration 10 uM, replicate 1
[4] = 12 h, 10 µM, compound concentration 10 uM, replicate 2
[5] = 24 h, 1 µM, compound concentration 1 uM, replicate 1
[6] = 24 h, 1 µM, compound concentration 1 uM, replicate 2
[7] = 24 h, 10 µM, compound concentration 10 uM, replicate 1
[8] = 24 h, 10 µM, compound concentration 10 uM, replicate 2
[9] = 48 h, 1 µM, compound concentration 1 uM, replicate 1
[10] = 48 h, 1 µM, compound concentration 1 uM, replicate 2
[11] = 48 h, 10 µM, compound concentration 10 uM, replicate 1
[12] = 48 h, 10 µM, compound concentration 10 uM, replicate 2

CCCCN(CC)c1nc(C)nc2c1c(C)cn2-c1c(C)cc(C)cc1C.Cl
Population Apoptotic (%) [1]: 33% | Population Healthy Nuclei (%) [1]: 76% | Population Hoechst High Intensity Objects (%) [1]: 8% | Population Membrane Permeable-Phenotype (%) [1]: 3% | Population Mitochondria Different-Phenotype (%) [1]: 7% | Population Mitotic Cells (%) [1]: 66% | Population Normal (%) [1]: 91% | Population Tubulin-Different-Phenotype (%) [1]: 6% | Total Cell Count [1]: 135 | Population Apoptotic (%) [2]: 55% | Population Fragmented Nuclei (%) [2]: 13% | Population Healthy Nuclei (%) [2]: 77% | Population Hoechst High Intensity Objects (%) [2]: 3% | Population Membrane Permeable-Phenotype (%) [2]: 5% | Population Mitochondria Different-Phenotype (%) [2]: 8% | Population Mitotic Cells (%) [2]: 44% | Population Normal (%) [2]: 96% | Population Pyknosed Nuclei (%) [2]: 9% | Population Tubulin-Different-Phenotype (%) [2]: 14% | Total Cell Count [2]: 95 | Population Apoptotic (%) [3]: 65% | Population Fragmented Nuclei (%) [3]: 17% | Population Healthy Nuclei (%) [3]: 67% | Population Hoechst High Intensity Objects (%) [3]: 7% | Population Membrane Permeable-Phenotype (%) [3]: 2% | Population Mitochondria Different-Phenotype (%) [3]: 51% | Population Mitotic Cells (%) [3]: 35% | Population Normal (%) [3]: 92% | Population Pyknosed Nuclei (%) [3]: 14% | Population Tubulin-Different-Phenotype (%) [3]: 37% | Total Cell Count [3]: 145 | Population Apoptotic (%) [4]: 20% | Population Fragmented Nuclei (%) [4]: 9% | Population Healthy Nuclei (%) [4]: 83% | Population Hoechst High Intensity Objects (%) [4]: 6% | Population Membrane Permeable-Phenotype (%) [4]: 4% | Population Mitochondria Different-Phenotype (%) [4]: 55% | Population Mitotic Cells (%) [4]: 80% | Population Normal (%) [4]: 93% | Population Pyknosed Nuclei (%) [4]: 6% | Population Tubulin-Different-Phenotype (%) [4]: 19% | Total Cell Count [4]: 78 | Population Apoptotic (%) [5]: 27% | Population Fragmented Nuclei (%) [5]: 7% | Population Healthy Nuclei (%) [5]: 85% | Population Mitochondria Different-Phenotype (%) [5]: 8% | Population Mitotic Cells (%) [5]: 72% | Population Pyknosed Nuclei (%) [5]: 7% | Population Tubulin-Different-Phenotype (%) [5]: 9% | Total Cell Count [5]: 162 | Population Apoptotic (%) [6]: 29% | Population Fragmented Nuclei (%) [6]: 13% | Population Healthy Nuclei (%) [6]: 70% | Population Hoechst High Intensity Objects (%) [6]: 5% | Population Membrane Permeable-Phenotype (%) [6]: 3% | Population Mitochondria Different-Phenotype (%) [6]: 6% | Population Mitotic Cells (%) [6]: 70% | Population Normal (%) [6]: 94% | Population Pyknosed Nuclei (%) [6]: 15% | Population Tubulin-Different-Phenotype (%) [6]: 7% | Total Cell Count [6]: 116 | Population Apoptotic (%) [7]: 68% | Population Fragmented Nuclei (%) [7]: 19% | Population Healthy Nuclei (%) [7]: 62% | Population Hoechst High Intensity Objects (%) [7]: 5% | Population Membrane Permeable-Phenotype (%) [7]: 2% | Population Mitochondria Different-Phenotype (%) [7]: 48% | Population Mitotic Cells (%) [7]: 32% | Population Normal (%) [7]: 94% | Population Pyknosed Nuclei (%) [7]: 17% | Population Tubulin-Different-Phenotype (%) [7]: 26% | Total Cell Count [7]: 152 | Population Apoptotic (%) [8]: 25% | Population Fragmented Nuclei (%) [8]: 8% | Population Healthy Nuclei (%) [8]: 80% | Population Hoechst High Intensity Objects (%) [8]: 4% | Population Membrane Permeable-Phenotype (%) [8]: 3% | Population Mitochondria Different-Phenotype (%) [8]: 54% | Population Mitotic Cells (%) [8]: 75% | Population Normal (%) [8]: 95% | Population Pyknosed Nuclei (%) [8]: 11% | Population Tubulin-Different-Phenotype (%) [8]: 21% | Total Cell Count [8]: 74 | Population Apoptotic (%) [9]: 27% | Population Fragmented Nuclei (%) [9]: 5% | Population Healthy Nuclei (%) [9]: 86% | Population Hoechst High Intensity Objects (%) [9]: 3% | Population Membrane Permeable-Phenotype (%) [9]: 0% | Population Mitochondria Different-Phenotype (%) [9]: 10% | Population Mitotic Cells (%) [9]: 72% | Population Normal (%) [9]: 96% | Population Pyknosed Nuclei (%) [9]: 7% | Population Tubulin-Different-Phenotype (%) [9]: 7% | Total Cell Count [9]: 253 | Population Apoptotic (%) [10]: 28% | Population Fragmented Nuclei (%) [10]: 8% | Population Healthy Nuclei (%) [10]: 82% | Population Hoechst High Intensity Objects (%) [10]: 1% | Population Membrane Permeable-Phenotype (%) [10]: 8% | Population Mitochondria Different-Phenotype (%) [10]: 14% | Population Mitotic Cells (%) [10]: 71% | Population Normal (%) [10]: 98% | Population Pyknosed Nuclei (%) [10]: 8% | Population Tubulin-Different-Phenotype (%) [10]: 13% | Total Cell Count [10]: 170 | Population Apoptotic (%) [11]: 39% | Population Fragmented Nuclei (%) [11]: 18% | Population Healthy Nuclei (%) [11]: 68% | Population Hoechst High Intensity Objects (%) [11]: 6% | Population Membrane Permeable-Phenotype (%) [11]: 4% | Population Mitochondria Different-Phenotype (%) [11]: 30% | Population Mitotic Cells (%) [11]: 60% | Population Normal (%) [11]: 93% | Population Pyknosed Nuclei (%) [11]: 12% | Population Tubulin-Different-Phenotype (%) [11]: 26% | Total Cell Count [11]: 192 | Population Apoptotic (%) [12]: 38% | Population Fragmented Nuclei (%) [12]: 9% | Population Healthy Nuclei (%) [12]: 71% | Population Hoechst High Intensity Objects (%) [12]: 5% | Population Membrane Permeable-Phenotype (%) [12]: 6% | Population Mitochondria Different-Phenotype (%) [12]: 38% | Population Mitotic Cells (%) [12]: 61% | Population Normal (%) [12]: 94% | Population Pyknosed Nuclei (%) [12]: 18% | Population Tubulin-Different-Phenotype (%) [12]: 12% | Total Cell Count [12]: 119
